Measured values: ChEMBL document CHEMBL4152354, “A reusable magnetic nickel nanoparticle based catalyst for the aqueous synthesis of diverse heterocycles and their evaluation as potential anti-bacterial agent” (2018)
Values after ≈ are worked out from the molar mass of the structure shown.

Legend:
Assay type in all cases: functional
Streptococcus pyogenes = assay: Antibacterial activity against Streptococcus pyogenes MTCC 1925 assessed as zone of inhibition at 100 uL after 24 hrs by agar well-diffusion method
Method in brief: (§1)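 Mueller-Hinton agar plates swabbed with a bacterial suspension adjusted to 1.5×10^8 CFU/ml. Each 5 mm well received 100 µl of compound, and plates were incubated at 37°C for 24 h. Chloramphenicol (30 mcg) was the positive control and DMSO the negative control. Inhibition zones around wells were measured manually, in triplicate.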

Salmonella enterica = assay: Antibacterial activity against Salmonella enterica MTCC 735 assessed as zone of inhibition at 100 uL after 24 hrs by agar well-diffusion method
Escherichia coli = assay: Antibacterial activity against Escherichia coli MTCC 730 assessed as zone of inhibition at 100 uL after 24 hrs by agar well-diffusion method; method in brief: as §1
Bacillus cereus [1] = assay: Antibacterial activity against Bacillus cereus MTCC 430 assessed as zone of inhibition at 100 uL after 24 hrs by agar well-diffusion method; method in brief: as §1
Klebsiella pneumoniae [2] = assay: Antibacterial activity against Klebsiella pneumoniae MTCC 109 assessed as zone of inhibition at 100 uL after 24 hrs by agar well-diffusion method; method in brief: as §1
Bacillus cereus [3] = assay: Antibacterial activity against Bacillus cereus MTCC 430 after 18 hrs by TTC staining based broth microdilution method; conditions: MTCC 430, 18 h
Method in brief: (§2)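 Broth microdilution in Mueller-Hinton broth. 50 µl of inoculum from a 0.5 McFarland suspension was added to 50 µl of compound, giving final concentrations of 0.024–400 mg/ml in DMSO. Sealed plates were incubated at 37°C for 18 h, then 50 µl of 0.5% TTC was added for 1 h in the dark. MIC was the lowest concentration with no visible growth (well stays clear). Triplicate; mean ± SD.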

Klebsiella pneumoniae [4] = assay: Antibacterial activity against Klebsiella pneumoniae MTCC 109 after 18 hrs by TTC staining based broth microdilution method; conditions: MTCC 109, 18 h; method in brief: as §2

| Compound | inhibition zone (IZ) (Streptococcus pyogenes) | inhibition zone (IZ) (Salmonella enterica) | inhibition zone (IZ) (Escherichia coli) | inhibition zone (IZ) (Bacillus cereus [1]) | inhibition zone (IZ) (Klebsiella pneumoniae [2]) | MIC (Bacillus cereus [3]) | MIC (Klebsiella pneumoniae [4]) |
| --- | --- | --- | --- | --- | --- | --- | --- |
| CCOc1ccc(C(c2c(O)c3ccccc3oc2=O)c2c(O)c3ccccc3oc2=O)cc1 | 20 mm | 11 mm | 13 mm | 12 mm | 19 mm | 3120 µg/mL (≈ 6840 µM) | 780 µg/mL (≈ 1710 µM) |
| O=c1oc2ccccc2c(O)c1C(c1ccc(Cl)cc1)c1c(O)c2ccccc2oc1=O | 24 mm | 10 mm | 23 mm | 19 mm | 25 mm | 390 µg/mL (≈ 873 µM) | 190 µg/mL (≈ 425 µM) |
| O=c1oc2ccccc2c(O)c1C(c1ccccc1)c1c(O)c2ccccc2oc1=O | 23 mm | 10 mm | 17 mm | 20 mm | 21 mm | 190 µg/mL (≈ 461 µM) | 190 µg/mL (≈ 461 µM) |
| O=c1oc2ccccc2c(O)c1C(c1ccco1)c1c(O)c2ccccc2oc1=O | 18 mm | 11 mm | 15 mm | 14 mm | 17 mm | 3120 µg/mL (≈ 7750 µM) | 780 µg/mL (≈ 1940 µM) |
| CC1(C)CC(=O)C(C(C2=C(O)CC(C)(C)CC2=O)c2ccccc2)=C(O)C1 | 0 mm | 0 mm | 0 mm | 0 mm | 0 mm |  |  |
| O=c1oc2ccccc2c(O)c1C(c1ccccc1Cl)c1c(O)c2ccccc2oc1=O | 22 mm | 10 mm | 18 mm | 11 mm | 24 mm | 3120 µg/mL (≈ 6980 µM) | 190 µg/mL (≈ 425 µM) |
| CC1(C)CC(=O)C(C(C2=C(O)CC(C)(C)CC2=O)c2ccc([N+](=O)[O-])cc2)=C(O)C1 | 0 mm | 0 mm | 0 mm | 15 mm | 14 mm |  |  |
| O=c1oc2ccccc2c(O)c1C(c1ccc(O)cc1)c1c(O)c2ccccc2oc1=O | 10 mm | 10 mm | 10 mm | 10 mm | 10 mm | 6250 µg/mL (≈ 14600 µM) | 3120 µg/mL (≈ 7280 µM) |
| O=c1oc2ccccc2c(O)c1C(c1ccc([N+](=O)[O-])cc1)c1c(O)c2ccccc2oc1=O | 15 mm | 11 mm | 13 mm | 16 mm | 19 mm | 780 µg/mL (≈ 1710 µM) | 390 µg/mL (≈ 853 µM) |
| COc1ccc(C(c2c(O)c3ccccc3oc2=O)c2c(O)c3ccccc3oc2=O)cc1OC | 13 mm | 10 mm | 15 mm | 16 mm | 18 mm | 780 µg/mL (≈ 1650 µM) | 780 µg/mL (≈ 1650 µM) |
| COc1ccc(C(c2c(C)[nH][nH]c2=O)C2C(=O)NC(=O)NC2=O)cc1OC (configuration not stated) | 17 mm | 10 mm | 16 mm | 15 mm | 21 mm | 780 µg/mL (≈ 2080 µM) | 390 µg/mL (≈ 1040 µM) |
| COc1cc(C(C2=C(O)CC(C)(C)CC2=O)C2=C(O)CC(C)(C)CC2=O)cc(OC)c1OC | 0 mm | 0 mm | 0 mm | 0 mm | 0 mm |  |  |
| Cc1ccc(C(C2=C(O)CC(C)(C)CC2=O)C2=C(O)CC(C)(C)CC2=O)cc1 | 0 mm | 0 mm | 0 mm | 0 mm | 0 mm |  |  |
| CCC(C1=C(O)CC(C)(C)CC1=O)C1=C(O)CC(C)(C)CC1=O | 0 mm | 0 mm | 0 mm | 0 mm | 0 mm |  |  |
| Cc1[nH][nH]c(=O)c1C(c1cccc(F)c1)C1C(=O)NC(=O)NC1=O (configuration not stated) | 15 mm | 11 mm | 15 mm | 15 mm | 20 mm | 780 µg/mL (≈ 2350 µM) | 390 µg/mL (≈ 1170 µM) |
| COc1ccc(C(c2c(C)[nH][nH]c2=O)C2C(=O)NC(=O)NC2=O)cc1 (configuration not stated) | 13 mm | 11 mm | 14 mm | 14 mm | 11 mm | 6250 µg/mL (≈ 18200 µM) | 3120 µg/mL (≈ 9060 µM) |
